{
  "source": "ChEMBL document CHEMBL1177741",
  "about": "“Cardiac glycosides from Antiaris toxicaria with potent cardiotonic activity” (J Nat Prod, 2010)",
  "key": {"Cavia porcellus": {"species_on_record": "Cavia porcellus", "assay": "Inhibition of Na(+)/K(+)-ATPase in guinea pig atria by whole cell patch clamp method"}, "[1]": {"assay": "Safety index, ratio of arrhythmogenic concentration to minimum positive inotropic effective concentration causing myocardial contraction in guinea pig right ventricular muscles", "type": "toxicity, tissue-based, Cavia porcellus, Muscle tissue", "conditions": "isolated right ventricular muscles", "summary_of_the_method": "(§1)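 Paced guinea pig left atrial or right ventricular strips (1 g tension, 2 Hz) received cumulative drug addition. The lowest concentration raising contraction (PIECmin) and the concentration inducing arrhythmia were both recorded. Safety index was calculated as the ratio of the arrhythmogenic concentration to PIECmin.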"}, "[2]": {"assay": "Cardiotonic activity in guinea pig left atrial muscles assessed as minimum positive inotropic effective concentration causing myocardial contraction", "type": "functional, Cavia porcellus, Muscle tissue", "summary_of_the_method": "(§2)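 Guinea pig left atrial or right ventricular strips were perfused with Tyrode's solution, held at 1 g tension and paced at 2 Hz (2 ms, twice threshold). After about 60 min stabilisation, drug was added cumulatively. PIECmin was recorded as the lowest concentration that increased myocardial contraction.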"}, "[3]": {"assay": "Cardiotonic activity in guinea pig left atrial muscles assessed as maximum positive inotropic effective concentration causing myocardial contraction relative to basal level", "type": "functional, Cavia porcellus, Muscle tissue", "summary_of_the_method": "(§3)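 Isolated left atrial or right ventricular strips from adult guinea pigs (300–500 g; pentobarbital 25 mg/kg i.p.; heart retrogradely perfused with Tyrode's, pH not stated). Tissue held at 1 g tension, paced at 2 Hz (2 ms pulses, twice threshold), stabilised about 60 min, then given cumulative drug additions. Maximal inotropic effect taken at the concentration just before arrhythmia onset.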"}, "[4]": {"assay": "Safety index, ratio of arrhythmogenic concentration to minimum positive inotropic effective concentration causing myocardial contraction in guinea pig left atrial muscles", "type": "toxicity, tissue-based, Cavia porcellus, Muscle tissue", "conditions": "isolated left atrial muscles", "summary_of_the_method": "as §1"}, "[5]": {"assay": "Cardiotonic activity in guinea pig right ventricular muscles assessed as maximum positive inotropic effective concentration causing myocardial contraction relative to basal level", "type": "functional, Cavia porcellus, Muscle tissue", "summary_of_the_method": "as §3"}, "[6]": {"assay": "Cardiotonic activity in guinea pig right ventricular muscles assessed as minimum positive inotropic effective concentration causing myocardial contraction", "type": "functional, Cavia porcellus, Muscle tissue", "summary_of_the_method": "as §2"}},
  "data": [
    {"smiles": "C[C@@H]1O[C@H](O[C@H]2CC[C@@]3(C=O)[C@H](CC[C@@H]4[C@@H]3CC[C@]3(C)[C@@H](C5=CC(=O)OC5)CC[C@]43O)C2)[C@H](O)[C@H](O)[C@H]1O", "note": "[MALAYOSIDE]", "values": [
      {"measurement": "inhibition", "setting": "Cavia porcellus", "result": "Dose-dependent effect"},
      {"measurement": "selectivity ratio", "setting": "[1]", "result": 24},
      {"measurement": "Activity", "setting": "[2]", "result": 0.25, "unit": "µM"},
      {"measurement": "Activity", "setting": "[3]", "result": 660, "unit": "%"},
      {"measurement": "selectivity ratio", "setting": "[4]", "result": 20},
      {"measurement": "Activity", "setting": "[5]", "result": 464, "unit": "%"},
      {"measurement": "Activity", "setting": "[6]", "result": 0.25, "unit": "µM"}
    ]},
    {"smiles": "C[C@]12CC[C@H]3[C@@H](CC[C@]4(O)C[C@@H](O)CC[C@]34C=O)[C@@]1(O)CC[C@@H]2C1=CC(=O)OC1", "note": "[STROPHANTHIDIN]", "values": [
      {"measurement": "selectivity ratio", "setting": "[1]", "result": 8.7},
      {"measurement": "Activity", "setting": "[2]", "result": 1, "unit": "µM"},
      {"measurement": "Activity", "setting": "[3]", "result": 165, "unit": "%"},
      {"measurement": "selectivity ratio", "setting": "[4]", "result": 9},
      {"measurement": "Activity", "setting": "[5]", "result": 240, "unit": "%"},
      {"measurement": "Activity", "setting": "[6]", "result": 4.8, "unit": "µM"}
    ]},
    {"smiles": "C[C@@H]1O[C@H](O[C@H]2CC[C@]3(C(=O)O)[C@H]4C[C@@H](O)[C@]5(C)[C@@H](C6=CC(=O)OC6)CC[C@]5(O)[C@@H]4CC[C@]3(O)C2)[C@H](O)[C@H](O)[C@H]1O", "note": "[ANTIAROSIDE G]", "values": [
      {"measurement": "selectivity ratio", "setting": "[1]", "result": 20.7},
      {"measurement": "Activity", "setting": "[2]", "result": 3.75, "unit": "µM"},
      {"measurement": "Activity", "setting": "[3]", "result": 419, "unit": "%"},
      {"measurement": "selectivity ratio", "setting": "[4]", "result": 13},
      {"measurement": "Activity", "setting": "[5]", "result": 221, "unit": "%"},
      {"measurement": "Activity", "setting": "[6]", "result": 3.67, "unit": "µM"}
    ]}
  ]
}
